Measurements: ChEMBL document CHEMBL2434969, “[(4-Hydroxyl-benzo[4,5]thieno[3,2-c]pyridine-3-carbonyl)-amino]-acetic acid derivatives; HIF prolyl 4-hydroxylase inhibitors as oral erythropoietin secretagogues” (Bioorg Med Chem Lett, 2013)
Active and inactive are the calls of the source. No cut-off for these calls is given here.

Columns and labels:
[1] = Bioavailability in CD1 mouse at 4 mg/kg, iv; format: ADME, organism-based; conditions: in vivo
[2] = Volume of distribution at steady state in CD1 mouse at 4 mg/kg, iv; format: ADME, organism-based; parameters: dose 4 mg/kg, route intravenous; conditions: in vivo, read-out: Vdss
[3] = Clearance in CD1 mouse at 4 mg/kg, iv; format: ADME, organism-based; parameters: dose 4 mg/kg, route intravenous; conditions: in vivo
[4] = Half life in CD1 mouse at 4 mg/kg, iv; format: ADME, organism-based; parameters: dose 4 mg/kg, route intravenous; conditions: in vivo
[5] = AUC (0 to t) in CD1 mouse at 4 mg/kg, iv; format: ADME, organism-based; parameters: dose 4 mg/kg, route intravenous; conditions: plasma
[6] = AUC (0 to t) in CD1 mouse at 20 mg/kg, po; format: ADME, organism-based; parameters: dose 20 mg/kg, route oral; conditions: plasma
[7] = Cmax in CD1 mouse at 20 mg/kg, po; format: ADME, organism-based; parameters: dose 20 mg/kg, route oral; conditions: in vivo
[8] = Tmax in CD1 mouse at 20 mg/kg, po; format: ADME, organism-based; parameters: dose 20 mg/kg, route oral; conditions: in vivo
[9] = Metabolic stability in human S9 fraction assessed as compound remaining measured at 60 mins; format: ADME; conditions: read-out: Stability
[10] = Metabolic stability in mouse S9 fraction assessed as compound remaining measured at 60 mins; format: ADME; conditions: s9, 1 h
[11] = Metabolic stability in human microsomes assessed as compound remaining measured at 60 mins; format: ADME, Microsome; conditions: read-out: Stability
[12] = Metabolic stability in mouse microsomes assessed as compound remaining measured at 60 mins; format: ADME, Microsome; conditions: read-out: Stability
Mus musculus [13] = assay: Anti-anemia activity in ICR mouse assessed as increase in hemoglobin level at 50 mg/kg, qd administered for 12 days measured on day 16; format: functional, organism-based; parameters: dose 50 mg/kg
In short: (§1)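 Normal male ICR mice, 6 weeks old, dosed once daily for 4 days (QDx4) or 12 days (QDx12) alongside a vehicle group. Mice were split into groups by blood sampling day (D5, D8, D13, D16). Hematocrit, RBC count and Hb were measured in blood. Statistics: P<0.05 and P<0.01 vs vehicle at each sampling time.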

Mus musculus [14] = assay: Anti-anemia activity in ICR mouse assessed as increase in hemoglobin level at 50 mg/kg, qd administered for 12 days measured on day 13; format: functional, organism-based; parameters: dose 50 mg/kg; in short: as §1
Mus musculus [15] = assay: Anti-anemia activity in ICR mouse assessed as increase in hemoglobin level at 50 mg/kg, qd administered for 4 days measured on day 8; format: functional, organism-based; parameters: dose 50 mg/kg; in short: as §1
Mus musculus [16] = assay: Anti-anemia activity in ICR mouse assessed as increase in hemoglobin level at 50 mg/kg, qd administered for 4 days measured on day 5; format: functional, organism-based; parameters: dose 50 mg/kg; in short: as §1
Mus musculus [17] = assay: Anti-anemia activity in ICR mouse assessed as increase in red blood cell count at 50 mg/kg, qd administered for 12 days measured on day 16; format: functional, organism-based; parameters: dose 50 mg/kg; in short: as §1
Mus musculus [18] = assay: Anti-anemia activity in ICR mouse assessed as increase in red blood cell count at 50 mg/kg, qd administered for 12 days measured on day 13; format: functional, organism-based; parameters: dose 50 mg/kg; in short: as §1
Mus musculus [19] = assay: Anti-anemia activity in ICR mouse assessed as increase in red blood cell count at 50 mg/kg, qd administered for 4 days measured on day 8; format: functional, organism-based; parameters: dose 50 mg/kg; in short: as §1
Mus musculus [20] = assay: Anti-anemia activity in ICR mouse assessed as increase in red blood cell count at 50 mg/kg, qd administered for 4 days measured on day 5; format: functional, organism-based; parameters: dose 50 mg/kg; in short: as §1
Mus musculus [21] = assay: Anti-anemia activity in ICR mouse assessed as increase in hematocrit level at 50 mg/kg, qd administered for 12 days measured on day 16; format: functional, organism-based; parameters: dose 50 mg/kg; in short: as §1
Mus musculus [22] = assay: Anti-anemia activity in ICR mouse assessed as increase in hematocrit level at 50 mg/kg, qd administered for 12 days measured on day 13; format: functional, organism-based; parameters: dose 50 mg/kg; in short: as §1
Mus musculus [23] = assay: Anti-anemia activity in ICR mouse assessed as increase in hematocrit level at 50 mg/kg, qd administered for 4 days measured on day 8; format: functional, organism-based; parameters: dose 50 mg/kg; in short: as §1
Mus musculus [24] = assay: Anti-anemia activity in ICR mouse assessed as increase in hematocrit level at 50 mg/kg, qd administered for 4 days measured on day 5; format: functional, organism-based; parameters: dose 50 mg/kg; in short: as §1

O=C(O)CNC(=O)c1nc(Cl)c2c(sc3ccccc32)c1O
bioavailability [1]: 63.2% | Vd [2]: 0.503 L/kg | clearance [3]: 3.92 mL/min/kg | half-life [4]: 2.79 h | AUC(0-t) [5]: 17000 ng·h/mL | AUC(0-t) [6]: 53700 ng·h/mL | Cmax [7]: 15100 ng/mL | Tmax [8]: 0.5 h | remaining at 1 h [9]: 101% | Stability [10]: 125.7% | remaining at 1 h [11]: 119% | remaining at 1 h [12]: 68.6%

O=C(O)CNC(=O)c1nc(Cl)c2ccccc2c1O
inhibition (Mus musculus [13]): Active | inhibition (Mus musculus [14]): Active | inhibition (Mus musculus [15]): Active | inhibition (Mus musculus [16]): Active | inhibition (Mus musculus [17]): Active | inhibition (Mus musculus [18]): Active | inhibition (Mus musculus [19]): Active | inhibition (Mus musculus [20]): Active | inhibition (Mus musculus [21]): Active | inhibition (Mus musculus [22]): Active | inhibition (Mus musculus [23]): Active | inhibition (Mus musculus [24]): Active
